Measurements: ChEMBL document CHEMBL2016534 (ACS Med Chem Lett, 2011)
Each block holds one compound with its values, some of them ahead of it. Activity calls are given as the source filed them. The calls are words filed in the database; no cut-off is given here.

Tests used:
[1] = molecular target: T1, Phosphatidylinositol 4,5-bisphosphate 3-kinase catalytic subunit delta isoform (Homo sapiens) (UniProt O00329); assay: Inhibition of PI3Kdelta
T1 sequence (whole entry): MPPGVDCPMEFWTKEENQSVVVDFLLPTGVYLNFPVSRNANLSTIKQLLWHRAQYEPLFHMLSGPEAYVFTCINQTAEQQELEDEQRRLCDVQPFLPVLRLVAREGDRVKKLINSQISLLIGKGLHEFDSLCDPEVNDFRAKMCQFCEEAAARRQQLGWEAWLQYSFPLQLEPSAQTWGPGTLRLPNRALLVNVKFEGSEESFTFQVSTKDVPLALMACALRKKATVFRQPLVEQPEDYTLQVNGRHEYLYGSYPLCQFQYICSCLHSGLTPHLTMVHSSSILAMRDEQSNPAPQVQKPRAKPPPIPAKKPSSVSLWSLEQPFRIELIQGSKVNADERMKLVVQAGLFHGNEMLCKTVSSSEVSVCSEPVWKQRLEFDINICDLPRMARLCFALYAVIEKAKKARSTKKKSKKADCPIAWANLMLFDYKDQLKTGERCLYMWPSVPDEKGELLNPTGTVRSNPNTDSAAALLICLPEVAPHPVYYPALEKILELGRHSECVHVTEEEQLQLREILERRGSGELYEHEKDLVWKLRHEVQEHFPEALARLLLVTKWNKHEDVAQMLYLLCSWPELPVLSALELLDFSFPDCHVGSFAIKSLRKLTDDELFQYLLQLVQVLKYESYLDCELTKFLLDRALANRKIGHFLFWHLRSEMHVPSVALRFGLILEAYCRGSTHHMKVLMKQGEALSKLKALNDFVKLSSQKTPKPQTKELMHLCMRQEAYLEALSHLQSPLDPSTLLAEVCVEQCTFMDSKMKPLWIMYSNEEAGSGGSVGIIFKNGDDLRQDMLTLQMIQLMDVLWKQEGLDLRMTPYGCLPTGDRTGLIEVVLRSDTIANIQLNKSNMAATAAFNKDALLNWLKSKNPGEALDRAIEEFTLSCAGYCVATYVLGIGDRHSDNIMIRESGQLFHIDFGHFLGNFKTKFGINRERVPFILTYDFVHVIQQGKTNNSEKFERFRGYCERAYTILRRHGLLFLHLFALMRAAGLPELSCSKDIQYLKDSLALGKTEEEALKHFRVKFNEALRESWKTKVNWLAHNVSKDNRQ

[2] = Metabolic stability in human liver microsomes assessed as extraction ratio; format: ADME, Microsome; conditions: read-out: ERH
In short: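 Human liver microsome CLint scaled up with liver physiology parameters (mg HLM/g liver, g liver/kg body weight) to mL/min/kg. Predicted hepatic clearance (CLH, mL/min/kg) then calculated by the well-stirred model. Extraction ratio taken as predicted CLH divided by hepatic blood flow (QH).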

[3] = molecular target: T2, Phosphatidylinositol 4,5-bisphosphate 3-kinase catalytic subunit alpha isoform (Homo sapiens, UniProt P42336); assay: Inhibition of PI3Kalpha
[4] = molecular target: T3, Serine/threonine-protein kinase mTOR (Homo sapiens, UniProt P42345); assay: Inhibition of mTOR
[5] = molecular target: T2, Phosphatidylinositol 4,5-bisphosphate 3-kinase catalytic subunit alpha isoform; assay: Inhibition of PI3Kalpha-mediated AKT phosphorylation at S473 by cell based assay
[6] = Metabolic stability in rat liver microsomes assessed as extraction ratio; format: ADME, Microsome; conditions: read-out: ERH
[7] = Metabolic stability in mouse liver microsomes assessed as extraction ratio; format: ADME, Microsome; conditions: read-out: ERH
MDR1 (human) = assay: Efflux ratio of permeability from basolateral to apical side to apical to basolateral side of dog RRCK cells expressing human MDR1; format: ADME, cell-based, Canis lupus familiaris, MDCKII-LE
CYP1A2 = molecular target: T4, CYP1A2 (Homo sapiens, UniProt P05177); assay: Inhibition of CYP1A2 at 3 uM; format: ADME
T4 sequence (P05177 whole entry): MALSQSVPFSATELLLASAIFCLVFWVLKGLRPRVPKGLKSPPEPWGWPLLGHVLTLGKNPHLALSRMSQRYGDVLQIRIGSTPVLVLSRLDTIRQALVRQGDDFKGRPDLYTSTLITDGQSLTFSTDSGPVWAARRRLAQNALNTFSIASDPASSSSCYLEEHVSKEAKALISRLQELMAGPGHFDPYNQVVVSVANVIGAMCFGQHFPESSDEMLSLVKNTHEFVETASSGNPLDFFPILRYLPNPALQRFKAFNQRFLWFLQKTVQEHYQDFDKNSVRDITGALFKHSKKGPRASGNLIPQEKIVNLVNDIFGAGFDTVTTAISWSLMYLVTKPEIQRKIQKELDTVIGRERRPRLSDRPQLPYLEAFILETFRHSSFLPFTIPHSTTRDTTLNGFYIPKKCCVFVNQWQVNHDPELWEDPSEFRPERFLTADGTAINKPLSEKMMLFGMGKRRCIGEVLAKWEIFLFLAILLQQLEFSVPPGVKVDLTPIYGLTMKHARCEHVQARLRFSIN

CYP2C9 = CYP2C9 (Homo sapiens, UniProt P11712); assay: Inhibition of CYP2C9 at 3 uM; format: ADME
CYP2D6 = CYP2D6 (Homo sapiens, UniProt P10635); assay: Inhibition of CYP2D6 at 3 uM; format: ADME
CYP3A4 = CYP3A4 (Homo sapiens, UniProt P08684); assay: Inhibition of CYP3A4 at 3 uM; format: ADME
[8] = Drug excretion in bile duct cannulated rat bile; format: ADME; conditions: read-out: Drug excretion
[9] = Drug excretion in bile duct cannulated rat urine; format: ADME; conditions: read-out: Drug excretion
NCI-H460 = assay: Cytotoxicity against human NCI-H460 cells harboring PI3KCA mutation by MTT assay; format: functional, cell-based
NCI-H1975 = assay: Cytotoxicity against human NCI-H1975 cells harboring PI3KCA mutation by MTT assay; format: functional, cell-based
NCI-H23 = assay: Cytotoxicity against human NCI-H23 cells harboring PTEN mutation by MTT assay; format: functional, cell-based
NCI-H1650 = assay: Cytotoxicity against PTEN deficient human NCI-H1650 cells by MTT assay; format: functional, cell-based
[10] = molecular target: T3, Serine/threonine-protein kinase mTOR; assay: Inhibition of mTOR at 1 uM

T2 sequence (P42336 whole entry, canonical isoform): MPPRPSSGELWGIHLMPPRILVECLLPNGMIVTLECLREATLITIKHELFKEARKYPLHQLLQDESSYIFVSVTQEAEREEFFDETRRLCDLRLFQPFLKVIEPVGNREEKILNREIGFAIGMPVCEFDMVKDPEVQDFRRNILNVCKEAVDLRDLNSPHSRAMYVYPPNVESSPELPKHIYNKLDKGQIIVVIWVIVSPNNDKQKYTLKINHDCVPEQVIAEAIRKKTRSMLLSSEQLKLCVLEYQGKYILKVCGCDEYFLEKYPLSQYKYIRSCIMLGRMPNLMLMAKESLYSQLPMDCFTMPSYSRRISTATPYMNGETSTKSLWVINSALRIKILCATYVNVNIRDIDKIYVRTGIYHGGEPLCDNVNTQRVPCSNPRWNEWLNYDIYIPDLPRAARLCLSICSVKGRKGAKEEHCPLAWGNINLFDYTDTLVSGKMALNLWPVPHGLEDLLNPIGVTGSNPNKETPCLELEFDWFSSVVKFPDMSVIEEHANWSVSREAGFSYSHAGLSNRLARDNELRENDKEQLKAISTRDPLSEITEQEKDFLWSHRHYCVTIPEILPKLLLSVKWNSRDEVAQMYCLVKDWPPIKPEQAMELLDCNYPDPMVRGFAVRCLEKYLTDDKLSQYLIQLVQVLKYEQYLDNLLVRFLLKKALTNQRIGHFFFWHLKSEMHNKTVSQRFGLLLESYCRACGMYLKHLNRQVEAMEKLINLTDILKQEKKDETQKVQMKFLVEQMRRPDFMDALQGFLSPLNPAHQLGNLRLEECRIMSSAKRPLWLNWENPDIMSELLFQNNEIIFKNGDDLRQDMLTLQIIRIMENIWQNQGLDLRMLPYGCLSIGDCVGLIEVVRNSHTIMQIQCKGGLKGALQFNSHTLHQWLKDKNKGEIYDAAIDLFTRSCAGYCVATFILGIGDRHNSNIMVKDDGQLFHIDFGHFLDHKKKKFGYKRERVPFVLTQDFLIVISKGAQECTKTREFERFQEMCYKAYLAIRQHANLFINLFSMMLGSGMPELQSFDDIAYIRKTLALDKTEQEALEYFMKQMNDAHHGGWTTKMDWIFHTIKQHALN
Sequence of CYP2D6 (P10635 whole entry): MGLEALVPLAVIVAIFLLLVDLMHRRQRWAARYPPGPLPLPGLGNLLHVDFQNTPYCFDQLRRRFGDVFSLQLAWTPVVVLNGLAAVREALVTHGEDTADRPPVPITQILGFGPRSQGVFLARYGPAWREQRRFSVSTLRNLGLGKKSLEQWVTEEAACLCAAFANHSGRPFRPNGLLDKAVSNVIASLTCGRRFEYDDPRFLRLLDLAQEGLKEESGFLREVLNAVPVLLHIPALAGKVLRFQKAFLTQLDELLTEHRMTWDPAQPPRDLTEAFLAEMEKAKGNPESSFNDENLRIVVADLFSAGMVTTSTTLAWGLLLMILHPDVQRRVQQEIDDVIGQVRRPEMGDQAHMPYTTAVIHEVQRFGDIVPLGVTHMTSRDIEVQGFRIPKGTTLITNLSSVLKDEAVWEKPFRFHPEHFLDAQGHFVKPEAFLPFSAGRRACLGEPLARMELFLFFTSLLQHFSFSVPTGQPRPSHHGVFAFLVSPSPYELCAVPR
Sequence of CYP3A4 (P08684 whole entry): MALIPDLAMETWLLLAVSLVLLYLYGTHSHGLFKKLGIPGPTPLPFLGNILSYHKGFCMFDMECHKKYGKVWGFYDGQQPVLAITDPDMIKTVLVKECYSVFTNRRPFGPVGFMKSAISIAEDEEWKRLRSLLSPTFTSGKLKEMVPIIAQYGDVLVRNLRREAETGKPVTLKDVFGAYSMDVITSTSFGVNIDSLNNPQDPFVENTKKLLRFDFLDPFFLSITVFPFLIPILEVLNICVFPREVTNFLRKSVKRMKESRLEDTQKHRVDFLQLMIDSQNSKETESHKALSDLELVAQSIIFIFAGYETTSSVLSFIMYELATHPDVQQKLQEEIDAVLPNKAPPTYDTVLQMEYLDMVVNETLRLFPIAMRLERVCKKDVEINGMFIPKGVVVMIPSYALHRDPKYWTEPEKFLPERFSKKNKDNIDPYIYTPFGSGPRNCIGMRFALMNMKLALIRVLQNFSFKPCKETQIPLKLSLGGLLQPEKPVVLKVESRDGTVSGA
Sequence of CYP2C9 (P11712 whole entry): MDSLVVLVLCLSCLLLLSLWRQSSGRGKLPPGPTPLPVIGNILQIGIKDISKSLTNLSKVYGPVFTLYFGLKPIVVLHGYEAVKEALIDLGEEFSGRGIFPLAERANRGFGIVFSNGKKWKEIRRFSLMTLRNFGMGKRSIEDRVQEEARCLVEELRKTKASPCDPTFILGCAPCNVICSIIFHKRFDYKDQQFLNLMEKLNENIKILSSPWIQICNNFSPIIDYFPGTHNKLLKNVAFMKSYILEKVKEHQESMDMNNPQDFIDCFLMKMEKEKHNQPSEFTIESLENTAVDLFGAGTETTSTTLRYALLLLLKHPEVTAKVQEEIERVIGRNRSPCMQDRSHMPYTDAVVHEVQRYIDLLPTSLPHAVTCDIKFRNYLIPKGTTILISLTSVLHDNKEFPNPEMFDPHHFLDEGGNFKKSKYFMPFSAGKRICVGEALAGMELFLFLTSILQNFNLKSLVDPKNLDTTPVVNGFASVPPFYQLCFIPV

- inhibition [1]: Active
Compound: N#Cc1ccc(-c2c(-c3ncn[nH]3)sc(N3CCOCC3)c2C#N)c(F)c1

- hepatic extraction ratio [2]: 0.35
- Ki [3]: 0.6 nM
- Ki [4]: 1440 nM
- IC50 [5]: 79 nM
- hepatic extraction ratio [6]: 0.529
- hepatic extraction ratio [7]: 0.639
- efflux ratio (MDR1 (human)): 2.6
Compound: N#Cc1ccc(-c2c(-c3nnc[nH]3)sc(N3CCOCC3)c2C#N)c(F)c1

- hepatic extraction ratio [2]: 0.7
- Ki [3]: 3 nM
Compound: N#Cc1c(N2CCOCC2)sc(-c2cn[nH]n2)c1-c1ccc(Cl)cc1

- hepatic extraction ratio [2]: 0.3
- Ki [3]: 0.35 nM
- Ki [4]: 2470 nM
- IC50 [5]: 35 nM
- hepatic extraction ratio [6]: 0.89
- hepatic extraction ratio [7]: 0.88
- efflux ratio (MDR1 (human)): 2.56
- inhibition at 3 µM (CYP1A2): < 30%
- inhibition at 3 µM (CYP2C9): < 30%
- inhibition at 3 µM (CYP2D6): < 30%
- inhibition at 3 µM (CYP3A4): < 30%
- dose excreted [8]: < 1%
- dose excreted [9]: < 1%
Compound: N#Cc1c(N2CCOCC2)sc(-c2nnc[nH]2)c1-c1ccc(Cl)cc1Cl

- hepatic extraction ratio [2]: 0.7
- Ki [3]: 1.8 nM
Compound: N#Cc1c(N2CCOCC2)sc(-c2cc[nH]n2)c1-c1ccc(Cl)cc1

- Ki [3]: 175 nM
Compound: N#Cc1c(N2CCOCC2)sc(-c2cn[nH]c2)c1-c1ccc(Cl)cc1

- Ki [3]: 230 nM
Compound: N#Cc1c(N2CCOCC2)sc(C(=O)O)c1-c1ccc(Cl)cc1

- inhibition [1]: Active
Compound: N#Cc1c(N2CCOCC2)sc(-c2ncn[nH]2)c1-c1ccc(Cl)cc1Cl
- Activity (NCI-H460): Active
- Activity (NCI-H1975): Active
- Activity (NCI-H23): Active
- Activity (NCI-H1650): Active

- hepatic extraction ratio [2]: 0.3
- Ki [3]: 1.7 nM
- Ki [4]: 434 nM
- IC50 [5]: 73 nM
Compound: N#Cc1c(N2CCOCC2)sc(-c2nc[nH]n2)c1-c1ccc(Cl)cc1

- Ki [3]: 13 nM
- IC50 [5]: 760 nM
- inhibition [10]: 47%
Compound: N#Cc1c(N2CCOCC2)sc(C(N)=O)c1-c1ccc(Cl)cc1

- Ki [3]: 1280 nM
Compound: Cc1nnc(-c2sc(N3CCOCC3)c(C#N)c2-c2ccc(Cl)cc2)o1
